HSV replic up = enhancers of HSV replication in host cells, fold increase, host cell viability. maximum fold increase. AID 1956, 2009. HSV replication augmentation in cells. 220,000 compounds, 0.005% hits; in the data active = maximum fold increase above about 1.5; inconclusive = no clear call, values can overlap the other calls; tested in PC3 cells
Autophagy mod = autophagy modulators in MEF cells, primary screen, imaging, high-content, MEF GFP-LC3; 190,000 compounds, 0.98% hits; calls only at 10 µM (by protocol); MEF GFP-LC3 puncta imaging; test concentration mostly 10 µM; AID 463193, 2010;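 active = percentage of spot-positive cells more than 3 SD above its plate mean, without a fluorescence outlier flag or 80% toxicity; inconclusive = no clear call, values can overlap the other calls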;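 also: spot-positive cell cutoff set from DMSO-treated cells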
Dynein cargo inh = inhibitors of GR-EGFP nuclear translocation, primary screen, dynein cargo transport inhibitor project, imaging, high-content, 3617.4 mouse cells. test concentration mostly 20 µM; stimulated with dexamethasone, 1 µM; stronger effect = lower value. z-score, hits read low. 220,000 compounds, 0.47% hits;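 active = plate z-score of nuclear minus cytoplasmic receptor signal below a set negative limit, without overly bright fluorescence or cell loss, cut at about -3.5 in these data, passing the limit was not always enough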;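 also: z-score of nuclear minus cytoplasmic ring GR-EGFP intensity difference per well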
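Medium: Induction medium lacking tetracycline, stripped serum | Probe or stimulus: 1.0 µM final dexamethasone stimulus | Schedule: 48 h induction, then 1 h compound, then 30 min agonist, 37 °C | Signal: Automated 10x imaging of fixed Hoechst-stained cells | Evaluation: Per-cell GR-EGFP intensity, nucleus versus surrounding cytoplasmic ring, well-averaged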
INS promoter inh = inhibitors of insulin promoter-driven GFP, primary screen, imaging, TRM-6 cells (human fetal islet line), eGFP reporter, cell count; reporter expression induced with tamoxifen; inhibition, % at 2 µM; 130,000 compounds, 0.9% hits; AID 1273, 2008;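 active = inhibition above the mean plus 3 SD, with well images judged a real hit on visual review, cut at about 60% in these data, passing the limit was not always enough; inconclusive = inhibition over the cutoff but images rejected on review; inactive = inhibition not above the cutoff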
Furin inhibitor = human furin inhibitors, primary screen, biochemical, fluorescence intensity; P09958; purified furin, fluorogenic substrate cleavage; inhibition, % at 20 µM or 30 µM; 220,000 compounds, 0.061% hits; in the data active = inhibition above about 25%
Target sequence (P09958 108-714 limits assumed): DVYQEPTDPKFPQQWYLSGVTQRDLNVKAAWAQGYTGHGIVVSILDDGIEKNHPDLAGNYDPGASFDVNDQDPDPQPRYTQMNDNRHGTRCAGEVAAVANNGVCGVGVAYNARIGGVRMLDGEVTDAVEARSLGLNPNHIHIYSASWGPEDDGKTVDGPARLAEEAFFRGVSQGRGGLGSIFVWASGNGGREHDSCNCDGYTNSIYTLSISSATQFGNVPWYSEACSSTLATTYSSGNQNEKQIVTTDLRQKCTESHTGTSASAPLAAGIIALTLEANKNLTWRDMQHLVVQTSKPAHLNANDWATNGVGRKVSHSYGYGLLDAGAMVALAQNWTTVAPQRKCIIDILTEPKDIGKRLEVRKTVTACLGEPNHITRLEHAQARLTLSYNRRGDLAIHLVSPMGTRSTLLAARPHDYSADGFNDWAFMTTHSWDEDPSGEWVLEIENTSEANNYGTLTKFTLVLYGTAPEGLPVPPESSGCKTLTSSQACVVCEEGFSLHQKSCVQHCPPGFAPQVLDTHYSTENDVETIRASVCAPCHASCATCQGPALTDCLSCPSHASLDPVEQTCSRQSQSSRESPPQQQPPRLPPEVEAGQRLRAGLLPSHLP
Insulin prom up = insulin promoter activators in MIN6 cells, imaging, high-content screening, mouse beta cells; MIN6 insulin promoter-GFP reporter; stronger effect = higher value; z-score at 5 µM; 190,000 compounds, 0.3% hits; AID 1625, 2009;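 active = z-score above 3 at 5 µM with at least 500 cells counted in the well; inconclusive = wells under 500 cells, flagged as cytotoxic or low count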
* hit, by the source's call; i = inactive; ? = inconclusive; . = not tested or not shown; + = active, no number. Hits are enriched below; roughly 2% of the tested compounds scored in any of these assays.

SMILES	HSV replic up	Autophagy mod	Dynein cargo inh	INS promoter inh	Furin inhibitor	Insulin prom up
COc1ccc(CN(CC2CCC(C(=O)O)CC2)C(=S)Nc2cccc(C)c2)cc1 (stereo not given)	i	i	0.39	.	-20	3.6*
O=C(Nc1cccc(Oc2ccc3c(c2)C(=O)NC3=O)c1)c1cccs1	i	i	0.056	.	-16	0.04
Cc1ccc(C2=Nc3ccccc3N=C(C(Cl)Cl)C2)cc1	i	i	0.41	82*	-7	.
O=C(c1ccccc1)c1ccc2nc[nH]c2c1	i	i	0.033	95*	-19	0.02
CCOC(=O)CC1C(=O)NCCN1c1nc2c(C)cccn2c(=O)c1/C=C1\SC(=S)N(CC(C)C)C1=O (stereo not given)	?	.	-3.5	.	-10	17*
COc1ccc(/C=C/C(=O)c2ccccc2)cc1Cn1nnc2ccccc21	i	i	-1.2	.	-9	2.1
O=C(NCC1CCCN(Cc2ccc3nonc3c2)C1)c1ccc(F)cc1 (stereo not given)	i	i	-1.1	.	-25	0.54
O=C(Nc1nc2ccccc2n1Cc1ccccc1)c1ccc(COc2ccccc2[N+](=O)[O-])o1	i	+	2.8	25	0	.
O=C(CCNS(=O)(=O)c1cccs1)N1CCCCCC1	i	+	3.6	27	-6	-0.15
Cc1cc(NC(=O)CSc2nnc(C3COc4ccccc4O3)n2N)no1 (stereo not given)	i	.	-0.78	.	-34	1.3
CCCCc1nc2ccccc2[nH]1	i	i	0.87	89*	-12	-0.11
CCOc1ccc(N2C(=O)/C(=C\c3ccccc3OC)S(=O)(=O)C2c2cccc([N+](=O)[O-])c2)cc1 (stereo not given)	i	i	-2.1	-7	-13	-0.11
O=C(Cn1cncn1)N/N=C/c1cccnc1	i	.	-0.76	.	-22	0.32
CC(Oc1ncnc2ccccc12)C(=O)Nc1cccc(S(=O)(=O)N2CCOCC2)c1 (stereo not given)	i	i	-0.21	26	0	0.18
COC(=O)C/C=C/[C@@H](C)[C@@H](/C=N/OCC[C@@H]1C=C[C@H](OC(C)=O)[C@@H](COC(C)=O)O1)NS(=O)(=O)c1ccc(C)cc1	.	+	-0.48	24	-12	1.1
CC(C)S(=O)(=O)c1csc(C(=O)Nc2ccc(F)cc2)c1N	i	.	1.4	.	-13	0.03
COc1cccc(/C=C/C(=O)NCc2ccc(S(N)(=O)=O)cc2)c1	i	.	0.09	.	-16	0.26
COc1cc(C(=O)NCc2nnc(SCC(=O)N3CCCc4ccccc43)o2)cc(OC)c1OC	i	i	-0.79	-45	-16	0.02
COc1ccc(CNC(=O)C2(c3ccc(Cl)cc3)CC2)cc1	i	i	-0.75	75*	-33	0.42
Cc1cccc(C)c1NC(=O)COC(=O)c1c2c(nc3ccccc13)/C(=C\c1ccc3c(c1)OCO3)CCC2	?	+	-0.11	18	-4	-0.51
CCN(CCNC(=O)C1CCN(Cc2nc(-c3ccc(Cl)cc3)oc2C)CC1)c1ccccc1	i	+	4	.	-1	-0.78
COc1cc2c(cc1OC)/C(=C/c1ccc(Br)cc1)C(=O)OC2	i	i	0.82	71*	-8	-0.13
C=CCN1C(=O)/C(=C2/Sc3ccc(OC)cc3N2C)SC1=Nc1ccccc1	i	i	-0.58	.	-16	-0.16
Cc1ccc(-n2c(C)cc(/C=c3/sc4nc5ccccc5n4c3=O)c2C)cc1	i	i	-0.66	13	-14	0.05
O=C(C1CN(S(=O)(=O)c2ccccc2)CCN1S(=O)(=O)c1ccccc1)N1CCCCCC1 (stereo not given)	i	i	1.9	100*	-20	1.1
SMILES	HSV replic up	Autophagy mod	Dynein cargo inh	INS promoter inh	Furin inhibitor	Insulin prom up
COc1ccc2nc(NC(=O)CS(=O)(=O)Cc3ccccc3)sc2c1	i	+	0.094	.	-18	0.27
Cc1cc(NC(=O)CSc2nnc(C3COc4ccccc4O3)o2)no1 (stereo not given)	i	+	-0.036	-40	-13	1.7
Cc1cccn2c(CN(C)CC3Cc4ccccc4O3)c(C(=O)N3CCCCC3)nc12 (stereo not given)	i	i	1.6	.	-5	0.24
Cc1ccccc1NC(=O)N1C2CCCC1CC(NC(=O)C1CC1)C2 (stereo not given)	i	i	0.15	23	15	0.11
O=C1c2cccc3c(N4CCCCC4)ccc(c23)C(=O)N1c1ccc(Cl)cn1	.	+	-5.7	5	-21	.
COC(=O)Nc1ccc(S(=O)(=O)Nc2ccc(O)cc2)cc1	i	i	0.48	79*	-17	.
COC(=O)C(=C/C=C/N1CCOCC1)C(=O)OC	i	.	-0.37	.	-6	0.27
COc1cc(N2CCCC2)c(OC)cc1/C=c1/sc2nc3ccccc3n2c1=O	.	+	-5.9	.	-19	17*
CN(C)S(=O)(=O)c1ccc(C(=O)OCc2nnc(-c3ccccc3)o2)cc1	i	.	-0.14	.	-12	0.1
COc1ccc(/C=N/Nc2ccc(C(F)(F)F)cc2[N+](=O)[O-])cc1O	i	i	-0.31	-10	-25	-0.57
COc1cc(-c2ccc(NC(=O)CN3CCC(C)CC3)c(OC)c2)ccc1NC(=O)CN1CCC(C)CC1	.	+	1.3	.	-21	0.06
COCCCNC(CC(=O)Nc1ccccc1C(=O)OC)C(=O)O (stereo not given)	.	i	-0.66	-7	28*	.
COCCNC(=S)N/N=C(\C)c1ccc(OC)cc1	i	i	-0.29	0	-21	0.99
CC(=O)Oc1ccc(N2C(=O)C3C4C=CC(CO)(O4)C3C2=O)cc1 (stereo not given)	i	i	0.033	4	-11	0.35
Cc1ncc([N+](=O)[O-])n1CC(=O)N/N=C/c1ccc(F)cc1	i	i	0.89	-53	-20	-0.34
CCCCCn1nc(C(=O)OCC(=O)c2c(N)n(C)c(=O)n(C)c2=O)c2ccccc2c1=O	i	i	1.8	71*	-26	.
CCSc1ncc(Cl)c(C(=O)Nc2sc3c(c2C(=O)NCc2cccnc2)CCCC3)n1	i	i	-0.5	.	-22	-0.27
CCOC(=O)N1CCC(NC(=O)c2cc(C(=O)Nc3ccc(OC)c(OC)c3)ccc2CO)CC1	i	i	-1.4	.	-10	3.4*
O=C(/C=C/c1ccccc1)c1ccccn1	i	i	-3.8*	39	-24	0.2

Screening results as filed in PubChem BioAssay.
